pIC50: −log10 of the molar value. The source made the active and inactive calls. The rule behind the calls is not given here. A value given as a limit tells only on which side of the number the result lay.

The species entered for assay [1] is Sus scrofa. As to the kind of experiment: Inhibition of pig brain topoisomerase 1-mediated supercoiled DNA relaxation after 20 mins by agarose gel electrophoresis analysis. Summed up:
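Supercoiled DNA was incubated with topo I, with or without test compound. Gel lanes included supercoiled DNA alone, DNA plus enzyme without compound, and DNA plus enzyme with camptothecin as the reference inhibitor.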

For assay [2], the species on record is Sus scrofa. As to the kind of experiment: Inhibition of pig brain topoisomerase 2-mediated supercoiled DNA relaxation after 20 mins by agarose gel electrophoresis analysis. Summed up: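 Supercoiled DNA was incubated with topo II, with or without test compound. Gel lanes included supercoiled DNA alone, DNA plus enzyme without compound, and DNA plus enzyme with AMSA as the reference inhibitor.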

Assay [3] deals with T1, Kinesin-like protein KIF11 (Homo sapiens, UniProt P52732).
T1 sequence (P52732 whole entry): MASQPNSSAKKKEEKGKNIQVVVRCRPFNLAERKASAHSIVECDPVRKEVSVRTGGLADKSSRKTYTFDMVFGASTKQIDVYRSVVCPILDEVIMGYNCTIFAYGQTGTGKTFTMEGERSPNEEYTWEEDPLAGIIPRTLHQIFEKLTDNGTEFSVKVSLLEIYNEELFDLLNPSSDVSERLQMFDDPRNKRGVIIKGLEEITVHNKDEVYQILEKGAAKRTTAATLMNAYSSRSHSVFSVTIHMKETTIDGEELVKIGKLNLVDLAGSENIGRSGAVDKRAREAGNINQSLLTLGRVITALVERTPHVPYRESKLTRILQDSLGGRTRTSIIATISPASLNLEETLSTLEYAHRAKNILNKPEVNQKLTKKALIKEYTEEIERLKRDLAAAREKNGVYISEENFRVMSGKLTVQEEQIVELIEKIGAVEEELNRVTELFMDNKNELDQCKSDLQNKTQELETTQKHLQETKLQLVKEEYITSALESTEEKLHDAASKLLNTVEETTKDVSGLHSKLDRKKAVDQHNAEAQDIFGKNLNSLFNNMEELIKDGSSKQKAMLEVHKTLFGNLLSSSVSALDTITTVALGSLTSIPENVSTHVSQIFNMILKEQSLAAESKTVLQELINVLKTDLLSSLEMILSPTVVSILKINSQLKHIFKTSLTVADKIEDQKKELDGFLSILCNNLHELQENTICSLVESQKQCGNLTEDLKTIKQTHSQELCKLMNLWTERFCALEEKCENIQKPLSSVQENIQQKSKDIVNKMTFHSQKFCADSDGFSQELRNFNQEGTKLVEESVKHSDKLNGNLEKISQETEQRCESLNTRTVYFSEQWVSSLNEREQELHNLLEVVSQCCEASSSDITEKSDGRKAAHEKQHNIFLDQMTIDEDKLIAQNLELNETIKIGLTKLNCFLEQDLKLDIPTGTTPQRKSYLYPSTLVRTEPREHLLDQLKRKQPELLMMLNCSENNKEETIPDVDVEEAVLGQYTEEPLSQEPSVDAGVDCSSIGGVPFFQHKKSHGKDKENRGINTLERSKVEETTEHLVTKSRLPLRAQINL
The experiment in a line: Inhibition of human C-terminally His6-tagged microtubule-activated KSP motor domain ATPase activity after 30 mins by luciferase-derived luminescence assay.

Assay [4] deals with HeLa. As to the kind of experiment: Cytotoxicity against human HeLa cells after 48 hrs […]. The format is functional, cell-based. As to conditions: for pIC50: Homo sapiens, HeLa, 48 h.
Assay [5] relates to HeLa. The experiment in a line: Cytotoxicity against human HeLa cells at 60 uM after 48 hrs […]. The format is functional.
The test system of assay [6] is HeLa. The experiment in a line: Cell cycle arrest in human HeLa cells assessed as accumulation at M phase at 36 uM after 20 hrs by DAPI staining relative to taxol. The format is functional. As to conditions: in the assay text read “at 32 uM” for “at 36 uM”. Put shortly:
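HeLa cells were exposed to compound for 20 h and scored for M-phase arrest. Mitotic index was expressed as a percentage of the induction given by 0.1 μM taxol.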

The test system of assay [7] is HeLa. The experiment in a line: Cell cycle arrest in human HeLa cells assessed as accumulation at G2/M phase with incomplete chromosome condensation at 36 uM after 20 hrs by DAPI staining. The format is functional, cell-based.

For orientation: inhibition means the relative decrease from the control value, in per cent. With `COc1ccc2c(c1)[nH]c1c(C)nccc12`, the inhibition result in the assay listed under Sus scrofa [1] and in the assay listed under Sus scrofa [2] was “Active” in each case.

In general, pIC50 refers to the IC50 on a negative log10 scale, so that one unit is a factor of ten. The low end stands for a large IC50, the high end for a small IC50. Turning to `Cc1ccc2c(c1)[nH]c1ccc(C(F)(F)F)cc12`, the pIC50 in assay [3] is 4.96; in the assay with HeLa [4], 4.46.

In the case of `FC(F)(F)Oc1ccc2c(c1)[nH]c1ccccc12`, the pIC50 in assay [3] was 6.29; with HeLa [4], 4.54.

Take `Cc1cccc2c1[nH]c1ccccc12`: the pIC50 in assay [3] was 4.64. Also, the inhibition at 60 µM with HeLa [5] is below 50%.

`CC(=O)c1ccc2[nH]c3cc(C)ccc3c2c1`: the pIC50 in assay [3] is 5.80; in the assay with HeLa [4], 4.29.

In turn, `Cn1c2ccccc2c2ccc(C(F)(F)F)cc21` had a pIC50 in assay [3] of 5.25. In addition, the inhibition at 60 µM in the assay with HeLa [5] is below 50%.

For the molecule `CC(C)(C)Oc1ccc2c(c1)[nH]c1ccccc12`, in assay [3], the negative logarithm of the IC50 (pIC50) is 5.49. The “inhibition (INH)” value in the assay with HeLa [4] was below 50%. Moreover, in the assay on HeLa [5], the inhibition at 60 µM was below 50%.

In the case of `CC(C)c1ccc2c(c1)[nH]c1ccccc12`, the pIC50 (in assay [3]; in the assay with HeLa [4]) was 5.82 each time.

`CCCCN1C(=O)[C@@H]2Cc3c([nH]c4ccccc34)[C@@H](c3cccc(O)c3)N2C1=O`: the pIC50 in assay [3] is 5.15; in the assay on HeLa [4] it was 5.07.

Molecule `Cc1ccc2c(c1)[nH]c1ccc(F)cc12` gave a pIC50 in assay [3] of 5.12. In the assay with HeLa [5], this molecule returned an inhibition at 60 µM below 50%.

In turn, `Cc1ccc2[nH]c3ccc(C(F)(F)F)cc3c2c1` showed a pIC50 in assay [3] of 5.06. In the assay on HeLa [5], this molecule came in with an inhibition at 60 µM below 50%.

For `c1ccc2c(c1)ccc1c3ccccc3[nH]c21`, in assay [3], the pIC50 is 5.34. In the assay with HeLa [5], the inhibition at 60 µM is below 50%.

For the molecule `FC(F)(F)c1cccc2c1[nH]c1ccccc12`, the pIC50 in assay [3] was 5.48. Moreover, the inhibition at 60 µM with HeLa [5] is below 50%.

Regarding `COC(=O)c1ccc2c(c1)[nH]c1ccccc12`, the pIC50 in assay [3] was 4.96. In the assay on HeLa [5], this molecule came in with an inhibition at 60 µM below 50%.

Regarding `CC(C)(C)c1ccc2[nH]c3ccccc3c2c1`, the results for the pIC50 (in assay [3]; with HeLa [4]) were 6.62 and 5.19, respectively. Further, the Activity in the assay on HeLa [6] was found to be 76%. Also, the outcome with HeLa [7] was Active.

Turning to `Cc1ccc2c(c1)[nH]c1ccccc12`, in assay [3], the pIC50 is 4.66. Besides, the inhibition at 60 µM in the assay with HeLa [5] was below 50%.

`CC(C)(C)c1ccc2c(c1)[nH]c1ccc(C(=O)O)cc12`: in assay [3], the pIC50 is 4.96. In addition, the inhibition at 60 µM in the assay with HeLa [5] is below 50%.

The molecule `CC(C)(C)c1ccc2c(c1)[nH]c1cc(C(F)(F)F)ccc12` showed a pIC50 in assay [3] of 5.85. This molecule also registered an inhibition at 60 µM in the assay with HeLa [5] below 50%.

`O=Cc1ccc2c(c1)[nH]c1ccccc12` showed a pIC50 in assay [3] of 4.89. Besides, in the assay on HeLa [5], the inhibition at 60 µM is below 50%.

`c1ccc2c(c1)[nH]c1c3c(ccc12)CCCC3`: the results for the negative-log IC50 (pIC50) (in assay [3]; in the assay with HeLa [4]) were 5.80 and 4.52, respectively.

In the assay on HeLa [5], `Oc1ccc2c(c1)[nH]c1ccccc12` yielded an inhibition at 60 µM below 50%.

In the case of `CC(C)(C)c1cccc2c1[nH]c1ccccc12`, the figures for the pIC50 (in assay [3]; with HeLa [4]) were 4.85 and 4.39, respectively.

As for `COC(=O)c1ccc2[nH]c3cc(C(C)(C)C)ccc3c2c1`, the pIC50 in assay [3] was 6.41. For the same molecule, the inhibition at 60 µM in the assay on HeLa [5] is below 50%.

In assay [3], `c1ccc2c(c1)[nH]c1cc3c(cc12)CCCC3` showed a pIC50 of 4.60. In the assay on HeLa [5], this molecule yielded an inhibition at 60 µM below 50%.

`CCc1ccc2c(c1)[nH]c1ccccc12` gave a pIC50 in assay [3] of 5.55. The molecule further had an inhibition at 60 µM in the assay with HeLa [5] below 50%.

For the molecule `FC(F)c1ccc2c(c1)[nH]c1ccccc12`, the values for the pIC50 (in assay [3]; in the assay on HeLa [4]) were 6.06 and 4.34, respectively.

As for `O=Cc1ccc2[nH]c3ccccc3c2c1`, in assay [3], the pIC50 is 4.77. In the assay on HeLa [5], this molecule showed an inhibition at 60 µM below 50%.

The record behind these values is ChEMBL document CHEMBL1177716, “Kinesin spindle protein (KSP) inhibitors with 2,3-fused indole scaffolds” (J Med Chem, 2010).
